Legend:
[1] = test system: Mycobacterium avium subsp. paratuberculosis; experiment: Antituberculosis activity against Mycobacterium paratuberculosis B238 isolated from bovine assessed as minimum drug level required for inhibition by MGIT 960 susceptibility test; format: functional
In short: (§1)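 10^5 to 10^6 CFU from single-cell suspensions inoculated in duplicate into MGIT ParaTB medium with supplement and egg yolk. Drugs were at final 0.5–64.0 μg/ml, with 128.0 μg/ml added for some strains. Tubes were incubated at 37°C in MGIT 960. Inhibition is the lowest concentration giving a time to detection longer than a drug-free 1:100 inoculum control. Killing is no positive signal through 56 days.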

[2] = test system: Mycobacterium avium subsp. paratuberculosis; experiment: Antituberculosis activity against Mycobacterium paratuberculosis UCF-4 isolated from Crohn's disease patient assessed as minimum drug level required for killing after 56 days by MGIT 960 susceptibility test; format: functional; in short: as §1
[3] = test system: Mycobacterium avium subsp. paratuberculosis; experiment: Antituberculosis activity against Mycobacterium paratuberculosis ATCC 19698 isolated from bovine assessed as lowest drug level producing inhibition at 10^6 CFU of inoculum by agar counting method; format: functional
In short: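 ATCC 19698 at 10^6 CFU was exposed to drug (1.0–64.0 μg/ml) in MGIT ParaTB medium at 37°C. Aliquots taken at 3 and 5 days were centrifuged, resuspended in PBS and declumped with glass beads. Serial dilutions were plated in quadruplicate on 7H10/OADC/mycobactin J and counted after 8 weeks. Inhibition is the lowest concentration giving a 2 log10 (99%) CFU reduction.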

[4] = test system: Mycobacterium avium subsp. paratuberculosis; experiment: Antituberculosis activity against Mycobacterium paratuberculosis B213 isolated from bovine assessed as minimum drug level required for killing after 56 days by MGIT 960 susceptibility test; format: functional; in short: as §1
[5] = test system: Mycobacterium avium subsp. paratuberculosis; experiment: Antituberculosis activity against Mycobacterium paratuberculosis B238 isolated from bovine assessed as minimum drug level required for killing after 56 days by MGIT 960 susceptibility test; format: functional; in short: as §1
[6] = test system: Mycobacterium avium; experiment: Antituberculosis activity against Mycobacterium avium ATCC 35712 isolated from chicken assessed as minimum drug level required for killing after 56 days by MGIT 960 susceptibility test; format: functional; in short: as §1
[7] = test system: Mycobacterium avium subsp. paratuberculosis; experiment: Antituberculosis activity against Mycobacterium paratuberculosis ATCC 19698 isolated from bovine assessed as minimum drug level resulting in no detectable growth at 10^6 CFU of inoculum after 56 days by MGIT 960 susceptibility test; format: functional
In short: (§2)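 M. paratuberculosis ATCC 19698 at 10^6 CFU per MGIT ParaTB tube in duplicate, drugs at final 1.0–64.0 μg/ml, 37°C in MGIT 960. Inhibition is the lowest concentration whose time to detection exceeds the 1:100 diluted-inoculum solvent control. No detectable growth means the tube never signals positive through 56 days.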

[8] = test system: Mycobacterium avium subsp. paratuberculosis; experiment: Antituberculosis activity against Mycobacterium paratuberculosis UCF-5 isolated from Crohn's disease patient assessed as minimum drug level required for inhibition by MGIT 960 susceptibility test; format: functional; in short: as §1
[9] = test system: Mycobacterium avium subsp. paratuberculosis; experiment: Antituberculosis activity against Mycobacterium paratuberculosis UCF-7 isolated from Crohn's disease patient assessed as colony counts at 4 ug after 12 days by MGIT 960 susceptibility test; format: functional
[10] = test system: Mycobacterium avium subsp. paratuberculosis; experiment: Antituberculosis activity against Mycobacterium paratuberculosis UCF-7 isolated from Crohn's disease patient assessed as minimum drug level required for inhibition by MGIT 960 susceptibility test; format: functional; in short: as §1
[11] = test system: Mycobacterium avium subsp. paratuberculosis; experiment: Antituberculosis activity against Mycobacterium paratuberculosis B236 isolated from bovine assessed as minimum drug level required for inhibition by MGIT 960 susceptibility test; format: functional; in short: as §1
[12] = test system: Mycobacterium avium subsp. paratuberculosis; experiment: Antituberculosis activity against Mycobacterium paratuberculosis B236 isolated from bovine assessed as minimum drug level required for killing after 56 days by MGIT 960 susceptibility test; format: functional; in short: as §1
[13] = test system: Mycobacterium avium subsp. paratuberculosis; experiment: Antituberculosis activity against Mycobacterium paratuberculosis ATCC 19698 isolated from bovine assessed as lowest drug level producing inhibition at 10^6 CFU of inoculum by MGIT 960 susceptibility test; format: functional; in short: as §2
[14] = test system: Mycobacterium avium subsp. paratuberculosis; experiment: Antituberculosis activity against Mycobacterium paratuberculosis UCF-7 isolated from Crohn's disease patient assessed as minimum drug level required for killing after 56 days by MGIT 960 susceptibility test; format: functional; in short: as §1
[15] = test system: Mycobacterium avium subsp. paratuberculosis; experiment: Antituberculosis activity against Mycobacterium paratuberculosis ATCC 19698 isolated from bovine assessed as viability after 5 to 8 days by standard plate count method
[16] = test system: Mycobacterium avium subsp. paratuberculosis; experiment: Antituberculosis activity against Mycobacterium paratuberculosis UCF-4 isolated from Crohn's disease patient assessed as minimum drug level required for inhibition by MGIT 960 susceptibility test; format: functional; in short: as §1
[17] = test system: Mycobacterium avium subsp. paratuberculosis; experiment: Antituberculosis activity against Mycobacterium paratuberculosis UCF-5 isolated from Crohn's disease patient assessed as minimum drug level required for killing after 56 days by MGIT 960 susceptibility test; format: functional; in short: as §1
[18] = test system: Mycobacterium avium subsp. paratuberculosis; experiment: Antituberculosis activity against Mycobacterium paratuberculosis JTC303 isolated from bovine assessed as minimum drug level required for inhibition by MGIT 960 susceptibility test; format: functional; in short: as §1
[19] = test system: Mycobacterium avium subsp. paratuberculosis; experiment: Antituberculosis activity against Mycobacterium paratuberculosis UCF-7 isolated from Crohn's disease patient assessed as colony counts at 2 ug after 12 days by MGIT 960 susceptibility test; format: functional
[20] = test system: Mycobacterium avium subsp. paratuberculosis; experiment: Antituberculosis activity against Mycobacterium paratuberculosis B213 isolated from bovine assessed as minimum drug level required for inhibition by MGIT 960 susceptibility test; format: functional; in short: as §1
[21] = test system: Mycobacterium avium subsp. paratuberculosis; experiment: Antituberculosis activity against Mycobacterium paratuberculosis JTC303 isolated from bovine assessed as minimum drug level required for killing after 56 days by MGIT 960 susceptibility test; format: functional; in short: as §1
[22] = test system: Mycobacterium avium; experiment: Antituberculosis activity against Mycobacterium avium ATCC 35712 isolated from chicken assessed as minimum drug level required for inhibition by MGIT 960 susceptibility test; format: functional; in short: as §1

**Q.** Which results are given for `O=C(O)c1cn(C2CC2)c2cc(N3CCNCC3)c(F)cc2c1=O` [CIPROFLOXACIN]?
**A.** Activity [1]: 4 µg/mL; Activity [2]: 4 µg/mL; Activity [3]: 1 µg/mL; Activity [4]: 16 µg/mL; Activity [5]: 16 µg/mL; Activity [6]: 64 µg/mL; Activity [7]: 32 µg/mL; Activity [8]: 2 µg/mL; log10CFU/ml [9]: 0.76; Activity [10]: 1 µg/mL; Activity [11]: 4 µg/mL; Activity [12]: 16 µg/mL; Activity [13]: 1 µg/mL; Activity [14]: 4 µg/mL; log10CFU/ml [15]: 1; Activity [16]: 1 µg/mL; Activity [17]: 4 µg/mL; Activity [18]: 2 µg/mL; log10CFU/ml [19]: 1.98; Activity [20]: 4 µg/mL; Activity [21]: 8 µg/mL; Activity [22]: 16 µg/mL

**Q.** With `CC[C@H]1OC(=O)[C@H](C)[C@@H](O[C@H]2C[C@@](C)(OC)[C@@H](O)[C@H](C)O2)[C@H](C)[C@@H](O[C@@H]2O[C@H](C)C[C@H](N(C)C)[C@H]2O)[C@](C)(O)C[C@@H](C)CN(C)[C@H](C)[C@@H](O)[C@]1(C)O` [AZITHROMYCIN] as the molecule, how does the Activity [1] read?
**A.** >0.5 µg/mL

**Q.** And the Activity [2]?
**A.** 2 µg/mL

**Q.** And the Activity [3]?
**A.** 4 µg/mL

**Q.** And the Activity [4]?
**A.** 2 µg/mL

**Q.** What about the Activity [5] of the same molecule?
**A.** 1 µg/mL

**Q.** And the Activity [6]?
**A.** 16 µg/mL

**Q.** And the Activity [7]?
**A.** 16 µg/mL

**Q.** And the Activity [8]?
**A.** 0.5 µg/mL

**Q.** What about the Activity [10] of the same molecule?
**A.** 0.5 µg/mL

**Q.** What about the Activity [11] of the same molecule?
**A.** 0.5 µg/mL

**Q.** What about the Activity [12] of the same molecule?
**A.** 4 µg/mL

**Q.** And the Activity [13]?
**A.** 4 µg/mL

**Q.** What about the Activity [14] of the same molecule?
**A.** 1 µg/mL

**Q.** And the Activity [16]?
**A.** 1 µg/mL

**Q.** What about the Activity [17] of the same molecule?
**A.** 2 µg/mL

**Q.** What about the Activity [18] of the same molecule?
**A.** 1 µg/mL

**Q.** And the Activity [20]?
**A.** 1 µg/mL

**Q.** What about the Activity [21] of the same molecule?
**A.** 4 µg/mL

**Q.** What about the Activity [22] of the same molecule?
**A.** 1 µg/mL

**Q.** Which Activity [3] does the source give for `CCn1cc(C(=O)O)c(=O)c2ccc(C)nc21` [NALIDIXIC ACID] here?
**A.** >64 µg/mL

**Q.** What about the Activity [7] of the same molecule?
**A.** >64 µg/mL

**Q.** What about the Activity [13] of the same molecule?
**A.** >64 µg/mL

**Q.** What does the source list for `CO[C@H]1/C=C/O[C@@]2(C)Oc3c(C)c(O)c4c(O)c(c(/C=N/N5CCN(C)CC5)c(O)c4c3C2=O)NC(=O)/C(C)=C\C=C\[C@H](C)[C@H](O)[C@@H](C)[C@@H](O)[C@@H](C)[C@H](OC(C)=O)[C@@H]1C` [RIFAMPIN]?
**A.** Activity [3]: 2 µg/mL; Activity [7]: >64 µg/mL; Activity [13]: 2 µg/mL
